Source: ChEMBL document CHEMBL1145158, “Selective substrate-based inhibitors of mammalian dimethylarginine dimethylaminohydrolase” (J Med Chem, 2005)

Tests used:
[1] = Inhibition of [14C]-L-NMMA (1 umol/L) binding to dimethylarginine dimethylaminohydrolase of rat kidney homogenate
In short: (§1)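 Rat kidney homogenized in PBS with PMSF 1 mM and leupeptin, pepstatin, chymostatin (5 µg/mL each), then spun; high-speed supernatant used as enzyme source (both DDAH isoforms). [14C]L-NMMA 1 µmol/L added, 1 h at 37 °C; stopped with neutral-pH Dowex resin binding unmetabolized L-NMMA. [14C]citrulline counted by scintillation. Screening at 1 mM or 100 µM; IC50 determined for actives.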

[2] = species: Rattus norvegicus; assay: Inhibition of [14C]-L-NMMA (1 umol/L) binding to dimethylarginine dimethylaminohydrolase of rat kidney homogenate 100 uM; in short: as §1
[3] = species: Rattus norvegicus; assay: Inhibition of [14C]-L-NMMA (1 umol/L) binding to dimethylarginine dimethylaminohydrolase of rat kidney homogenate at 1 mM; in short: as §1

SMILES: COCCN/C(N)=N/CC[C@H](N)C(=O)OC(C)C
- IC50 [1]: 189 µM
- inhibition [2]: 30%

SMILES: CCCOC(=O)[C@@H](N)CC/N=C(\N)NCCOC
- IC50 [1]: 111 µM
- inhibition [2]: 64%

SMILES: N/C(=N\CC[C@H](N)C(=O)O)N1CCCCC1
- inhibition [3]: 74%
- IC50 [1]: 264 µM

SMILES: CC/N=C(\N)NCC[C@H](N)C(=O)O
- inhibition [3]: 100%
- IC50 [1]: 300 µM

SMILES: C/N=C(\N)NCC[C@H](N)C(=O)O
- inhibition [3]: 48%
- IC50 [1]: 1510 µM

SMILES: COCCNC(=N)NCCC[C@H](N)C(=O)O
- IC50 [1]: 22 µM
- inhibition [2]: 100%

SMILES: COCC/N=C(\N)NCC[C@H](N)C(=O)O
- inhibition [3]: 90%
- IC50 [1]: 189 µM

SMILES: CC(C)OCC/N=C(\N)NCC[C@H](N)C(=O)O
- inhibition [3]: 97%
- IC50 [1]: 301 µM

SMILES: COCC/N=C(/N)NCCC[C@H](N)C(=O)OC
- IC50 [1]: 20 µM
- inhibition [2]: 83%

SMILES: CN(C)C(=N)NCC[C@H](N)C(=O)O
- inhibition [3]: 85%
- IC50 [1]: 325 µM
